# Experimental data published in ChEMBL document CHEMBL1129419, “1-Aminocyclobutanecarboxylic acid derivatives as novel structural elements in bioactive peptides: application to tuftsin analogs” (J Med Chem, 1996).
# Where a SMILES comes first, the peptide text is derived from it.
# Columns and labels:
# [1] = Plasma half life of compound reported; type: ADME, cell-free
# Outline: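 Peptide (0.5 mg) was incubated in 0.5 mL human serum at 37 °C. Aliquots were taken at 0-240 min, boiled at 90-95 °C for 5 min, diluted with water and centrifuged. Intact peptide was quantified by isocratic RP-HPLC at 220 nm, with peak area referenced to an internal serum peak and time 0 set at 100%. Half-life was read from the degradation time course.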
# [2] = Compound was evaluated for the secretion of interleukin-6 (IL-6) by macrophages incubated in the presence of antigen Keyhole Limpet Hemocyanin (KLH) at concentration of 2 x 10E-8 M; type: functional
# Outline: (§1)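 Thioglycollate-elicited peritoneal macrophages from (BALB/c x C3H.eb)F1 mice (6-8 weeks), >90% pure, cultured at 10⁶/mL in DMEM for 48 h at 37 °C, 5% CO₂. Incubated 20 h in triplicate with KLH plus peptide (2 × 10^-7 to 2 × 10^-9 M). Pooled supernatants were assayed for IL-6 by B9 hybridoma proliferation ([³H]thymidine, 2-fold dilutions), giving arbitrary units with KLH alone set at 1000 units. Three experiments were averaged.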
# [3] = Compound was evaluated for the secretion of interleukin-6 (IL-6) by macrophages incubated in the presence of antigen Keyhole Limpet Hemocyanin (KLH) at concentration of 2 x 10E-7 M; type: functional; outline: as §1
# [4] = Compound was evaluated for the secretion of interleukin-6 (IL-6) by macrophages incubated in the presence of antigen Keyhole Limpet Hemocyanin (KLH) at concentration of 2 x 10E-9 M; type: functional; outline: as §1
half-life [1],T1/2 [1],SMILES,Secretion [2],Secretion [3],Secretion [4]
11 min,–,C[C@@H](O)[C@H](N)C(=O)N[C@@H](CCCCN)C(=O)N1CCC[C@H]1C(=O)N[C@]1(C(=O)O)C[C@@H](CN=C(N)N)C1,–,–,–
25 min,–,C[C@@H]1CC[C@]1(NC(=O)[C@H](CCCCN)NC(=O)[C@@H](N)[C@@H](C)O)C(=O)N[C@@H](CCCNC(=N)N)C(=O)O (stereo in doubt; 27a),95%,141%,–
–,15 min,C[C@@H]1CC[C@]1(NC(=O)[C@H](CCCCN)NC(=O)[C@@H](N)[C@@H](C)O)C(=O)N[C@@H](CCCNC(=N)N)C(=O)O (stereo in doubt; 27b),–,–,–

# Further lines, the compound ahead of its results:
SMILES,half-life [1],T1/2 [1],Secretion [2],Secretion [3],Secretion [4]
C[C@@H](O)[C@H](N)C(=O)N[C@]1(C(=O)N2CCC[C@H]2C(=O)N[C@@H](CCCN=C(N)N)C(=O)O)C[C@@H](CN)C1,–,–,54%,68%,–
C[C@@H](O)[C@H](N)C(=O)NC1(C(=O)N2CCC[C@H]2C(=O)N[C@@H](CCCN=C(N)N)C(=O)O)CC(CCN)C1 (some centres undefined),13 min,–,–,–,–
NCCCC[C@H](NC(=O)[C@]1(N)C[C@H](CO)C1)C(=O)N1CCC[C@H]1C(=O)N[C@@H](CCCN=C(N)N)C(=O)O,–,–,29%,125%,–
C[C@@H](O)[C@H](N)C(=O)N[C@@H](CCCCN)C(=O)N1CCC[C@H]1C(=O)N[C@@H](CCCN=C(N)N)C(=O)O (H-TKPR-OH),–,–,42%,78%,32%
C[C@@H]1CC[C@]1(NC(=O)[C@H](CCCCN)NC(=O)[C@@H](N)[C@@H](C)O)C(=O)N[C@@H](CCCNC(=N)N)C(=O)O (stereo in doubt; 27),–,–,–,30%,–
